Compound activity from PubChem.
Rows were chosen to be rich in hits. Some 1.7% of all compounds tested hit in one or more screens of this group.
Vif inh: HIV Vif self-association inhibitors, primary screen, imaging, HEK293T, single point; HEK293T cells, Vif self-association by quenched fluorescence, 24 h; inhibition, % at 7.49 µM; 340,000 tested, 0.35% active; in the data active = inhibition above about 50%, passing the limit was not always enough; inconclusive = no clear call, values can overlap the other calls; inactive = below about 31%
NTR1 ag: agonists of human NTR1, primary screen, imaging, U2OS cells, beta-arrestin-GFP, high content; Neurotensin receptor type 1 (Homo sapiens), P30989; NTR1-U2OS beta-arrestin-GFP spot imaging, agonist mode; activation, % at 20 µM; 330,000 tested, 0.17% active; AID 493036, 2011;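 active = activation at or above 40% of the spot to cytoplasm intensity ratio, with at least 20 cells analyzed; inconclusive = wells under 20 cells, flagged as cytotoxic or low count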;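 also: 0% = DMSO without peptide and 100% = 100 nM NTR1 peptide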
Target sequence (P30989 whole entry, looked up): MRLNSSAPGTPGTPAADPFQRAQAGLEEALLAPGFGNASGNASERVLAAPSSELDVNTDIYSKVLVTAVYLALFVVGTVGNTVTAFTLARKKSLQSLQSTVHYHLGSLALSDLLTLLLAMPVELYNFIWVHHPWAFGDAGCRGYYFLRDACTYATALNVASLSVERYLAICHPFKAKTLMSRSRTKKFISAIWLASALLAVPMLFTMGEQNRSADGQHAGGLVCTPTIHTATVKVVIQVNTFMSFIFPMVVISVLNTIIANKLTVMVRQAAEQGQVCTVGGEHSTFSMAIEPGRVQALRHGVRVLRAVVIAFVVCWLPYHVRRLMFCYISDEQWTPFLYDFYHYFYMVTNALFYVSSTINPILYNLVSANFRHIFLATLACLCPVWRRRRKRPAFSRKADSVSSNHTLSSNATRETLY
SR-BI DiI-HDL act: activators of SR-BI mediated DiI-HDL uptake, primary screen, ldlA[mSR-BI] CHO cells, DiI fluorescence | 3 h; 100 = double the neutral-control signal | activation, % at 12.5 µM | 320,000 tested, 0.096% active | AID 504775, 2011;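 active = mean replicate activation of at least 60% and every replicate at or above 60%; inconclusive = mean or all-replicate condition met, but not both; inactive = mean below 60% and not all replicates reaching 60%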;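 also: 0% = median plate neutral-control signal and 100% = twice that signal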
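Test system: SR-BI-overexpressing, LDLR-lacking CHO cells; Medium: Ham's F12 with 0.5% BSA, HEPES 25 mM, pH 7.4; Schedule: 3 h, 37 °C; Technique: bottom-read fluorescence, 550/595 nm.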
V-ATPase pHluor: regulators of yeast V-ATPase proton pumping, primary screen, pHLuorin cytosolic pH fluorescence; S. cerevisiae; response, % at 10 µM; 350,000 tested, 0.37% active; in the data active = response mostly above about 7.3%, no sharp cut-off; inactive = mostly below about 5.4%; also: actives read high
CaV13 ICDI inh: Primary screen for inhibitors of IQ motif and Ca2+-dependent inactivation inhibitor domain binding in CACNA1D, Förster resonance energy transfer in living cells, … | 340,000 tested, 0.098% active | inhibition, % at 12.3 µM | HEK cells, CFP/YFP FRET ICDI-IQ, plate reader, 10 min; percent FRET-ratio fall versus neutral wells;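 active = mean replicate inhibition of at least 30% and at least 1% of replicates passing that level; inconclusive = only one of the two criteria is met; inactive = neither criterion is met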;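 also: 0% = median of the neutral control wells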
SR-BI HDL uptake: inhibitors of SR-BI mediated HDL lipid uptake, primary screen, ldlA[mSR-BI] cells, fluorescence, single point; Scavenger receptor class B member 1 (Mus musculus), Q61009; ldlA[mSR-BI] CHO cells, DiI-HDL uptake fluorescence, 3 h; inhibition, % at 12.5 µM; 320,000 tested, 0.96% active;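 active = mean replicate inhibition of at least 70% and a set share of replicates each scoring 70 or more; inconclusive = meets just one of the two criteria; inactive = fails both criteria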;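 also: 0% = median of neutral control wells and 100% = median of positive control wells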
* = called active by the depositor; ? = inconclusive; nt = no result given; + = active, no number.

SMILES	Vif inh	NTR1 ag	SR-BI DiI-HDL act	V-ATPase pHluor	CaV13 ICDI inh	SR-BI HDL uptake
CN1CCN(c2ccc(S(=O)(=O)N3CCOCC3)cc2)CC1	0	0	46	1	nt	-46
CCCCCc1c(C)nc(Nc2ccc(F)cc2)[nH]c1=O	-19	7	0	2	-5	0
CCn1c(CCNS(=O)(=O)c2ccccc2Br)nnc1SC	54*	0	nt	0	-2	nt
COc1ccccc1C(=O)COC(=O)C1(C)CC1(Cl)Cl (stereo not given)	71*	5	-29	1	-10	29
CC1=NN(C(=O)c2ccc(C)cc2)C(O)(C(F)(F)OC(F)(F)F)C1 (stereo not given)	0	1	-89	4	-3	89*
O=C(N/N=C/c1ccccn1)c1ccc(Br)cc1	5	4	6	5	-9	-6
O=[N+]([O-])c1cccc(-c2nc(-c3cccs3)c(-c3cccs3)[nH]2)c1	7	27	-91	-6	-5	91*
COc1ccc(NC(=O)C2=CCN(S(=O)(=O)c3ccccc3)CC2)cc1OC	0	1	nt	-3	-1	nt
Cc1ccc2c(c1)C(=O)CCN2	51*	2	19	6	-10	-19
CCOc1ccc(C(=O)NCC(=O)OCc2c(C)noc2C)cc1OCC	4	0	-11	13*	-7	11
CC1=NN(c2nc(-c3ccc(C)cc3)cs2)C(=O)C1N=Nc1ccccc1O (stereo not given)	-5	8	-152	3	-8	152*
CCc1ccc(C(O)c2ncc(-c3ccc(C)cc3)[nH]2)cc1 (stereo not given)	-5	nt	nt	nt	-11	nt
O=[N+]([O-])c1ccccc1/C=C/C=N/Nc1nc(N2CCCCC2)nc(N2CCCCC2)n1	-5	2	-79	1	-4	79*
Cc1cc(C)c(S(=O)(=O)NNC(=O)C2CCN(Cc3ccccc3)CC2)c(C)c1	-7	1	-19	2	-4	19
Cc1ccc(NC2=C(N3CCCCC3)C(=O)c3ccccc3C2=O)cc1	-1	1	-73	0	nt	73*
O=S(=O)(C/C(=C/CO)S(=O)(=O)c1ccccc1)c1ccccc1	62*	5	19	3	-5	-19
CS(=O)(=O)c1ccc(C(=O)OCc2nnc(-c3ccc(Cl)cc3)o2)cc1[N+](=O)[O-]	1	41*	2	0	nt	-2
Cc1ccc(C(=O)NNc2c3ccccc3nc3ccccc23)cc1	-4	16	-97	3	-3	97*
CN(C)c1ccc(/C=C/C(=O)c2ccc(O)cc2)cc1	83*	nt	7	1	-39	-7
COc1cc2sc3cc(NCC[C@@H]4CCCN4C)ccc3c(=O)c2cc1OC	4	16	-63	-4	36*	63
COc1ccc(NC(=O)N(C)C[C@H]2OCc3cnnn3CCCC(=O)N([C@H](C)CO)C[C@@H]2C)c(OC)c1	nt	nt	nt	nt	-6	nt
COc1ccc(C)cc1NC(=O)NNC(=O)c1cc2ccccc2cc1O	-2	2	-117	-3	-6	117*
CC1CCCN(S(=O)(=O)c2ccc(NC(=O)C3CC(=O)N(c4ccccc4)C3)cc2)C1 (stereo not given)	-21	2	nt	14*	-7	nt
CC(=O)Oc1ccc(C(=O)Nc2cccc(NC(=O)c3ccco3)c2)cc1	-7	-1	-24	-1	-4	24
COc1ccccc1N(CC(=O)NCC1CCCO1)C(=O)CCC(=O)Nc1nccs1 (stereo not given)	nt	0	15	8	0	-15
SMILES	Vif inh	NTR1 ag	SR-BI DiI-HDL act	V-ATPase pHluor	CaV13 ICDI inh	SR-BI HDL uptake
COc1ccc2nc3cc([N+](=O)[O-])ccc3c(NNc3ccc([N+](=O)[O-])cc3)c2c1	67*	nt	-121	-2	-10	121*
Cc1ccc(C(=O)OCn2ncc(Cl)c(Cl)c2=O)cc1	50*	1	5	2	-4	-5
CC(NC(=O)COC(=O)c1ccc(Br)o1)c1ccccc1 (stereo not given)	22	0	2	-5	-2	-2
CN(C(=O)c1ccc(Br)o1)C1(C)CCS(=O)(=O)C1 (stereo not given)	-19	0	11	3	-6	-11
CC1CCCCC1NC(=O)C1CCCN(S(=O)(=O)c2ccc(-n3cnnn3)cc2)C1 (stereo not given)	-10	-2	9	-1	-3	-9
Cc1cccc(OS(=O)(=O)NC(=O)OCC2CCCN3CCCCC23)c1 (stereo not given)	-12	2	11	-1	-4	-11
O=C(NCCCN1CCCC1=O)c1ccc(Cl)c(Cl)c1	-3	2	3	-3	3	-3
Cc1cc(NC(=O)Nc2cc(C)nn2-c2ccccc2)n(-c2ccccc2)n1	1	-6	-84	1	0	84*
COc1ccc(CC(=O)OCC(=O)NCc2ccc(Cl)cc2)cc1	80*	0	11	-7	-16	-11
CCn1c2c(n(C(C)=O)c1=O)C[C@@H](c1ccccc1)[C@@H](C)[C@@H](C(=O)N1CCCC1)C2	nt	nt	nt	nt	-4	nt
CCc1ccc(C(O)c2ncc(-c3ccc4ccccc4c3)[nH]2)cc1 (stereo not given)	2	nt	nt	nt	-10	nt
Nc1ccccc1SCC(=O)Nc1ccc(N2CCOCC2)cc1	57*	3	-46	4	-5	46
c1ccc(CN2CCN(c3ncnc4c3[nH]c3ccccc34)CC2)cc1	-21	20	-21	4	-5	21
CC[n+]1c(/C=C2\Sc3ccccc3N2C)ccc2cccc(C)c21	nt	nt	-76	2	-173	76*
COc1ccccc1-c1cc(C(F)(F)F)nc(S(=O)(=O)CCCC(=O)NC(C)C)n1	?	18	29	-2	nt	-29
CSc1ccc(Cl)c(C(=O)N2CCOc3ccccc32)c1	-6	1	-25	4	52*	25
COCCCNC(=O)[C@@H](Cc1ccccc1)NC(=O)[C@H]1O[C@@H](n2ccc(=O)[nH]c2=O)[C@H](O)[C@@H]1O	nt	nt	nt	nt	-4	nt
C=CCN=C1NC(c2ccc(C(F)(F)F)cc2)C(C(=O)OC)=C(C)N1C (stereo not given)	nt	nt	nt	nt	-5	nt
